Compound activity from PubChem BioAssay.
Hits are enriched below; roughly 5.1% of the tested compounds scored in any of these assays.
NF-kB neuron act: compounds increasing NF-kB expression in human neuronal cells. AID 1239. NF-kB reporter expression; hits give high values. fold change at 12.5 µM. 1.6% of 190,000 active; in the data active = fold change above about 3.3
STAT3 activator: activators of IL-6 induced STAT3 signaling. activation (% of control), % at 5.6 µM. AID 871. 0.91% of 190,000 active. U3A cells, IL-6 STAT3-luciferase reporter, luminescence; 100% = signal with IL-6 EC80 alone;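 active = activation above the screen-wide mean of compound activation plus 3 SD, cut at about 130% in these data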;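 also: 0% = background luminescence of wells with medium and substrate only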
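Material: STAT3-luciferase reporter U3A cells. Controls: IL-6-treated wells, 100% activation. Read-out: % activation versus median of IL-6-stimulated wells. Probe or stimulus: IL-6 stimulus at 33 ng/mL final. Timing: compound 1 h, then IL-6 6 h at 37 °C. Signal: reporter luminescence signal.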
STAT3 inh: inhibitors of IL-6 induced STAT3 signaling; U3A cells, IL-6 STAT3-luciferase reporter, luminescence; host cell line lacks STAT1; AID 862; 0.89% of 190,000 active; inhibition, % at 5.5 µM;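 active = inhibition above the mean inhibition across all screened compounds plus 3 SD, cut at about 44% in these data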;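 also: 0% = DMSO only wells and 100% = 100 µM nifuroxazide control wells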
APP 5'UTR act: APP 5'UTR luciferase reporter activation; 1% of 190,000 active; SH-SY5Y APP 5'UTR luciferase reporter, luminescence; zero percent = DMSO vehicle wells; activation, % at 2 µM; AID 1276;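 active = activation above a set limit, based on mean plus 3 SD of controls, cut at about 140% in these data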
STAT1 activator: increases IFN-gamma driven STAT1 reporter signal. 2.6% of 200,000 active. activation (% of control), % at 5.5 µM. NIH 3T3 STAT1-luciferase reporter, luminescence; 100% = IFN-gamma alone, no compound;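 active = activation above the screen-wide mean activation plus 3 SD, cut at about 130% in these data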;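 also: raw ratio to IFN-gamma control signal so 100% means no change and 0% no light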
STAT1 inh: inhibitors of IFN-gamma induced STAT1 signaling; NIH 3T3 STAT1-luciferase reporter, luminescence; AID 920; inhibition, % at 5.5 µM; 0.35% of 200,000 active;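 active = inhibition above a set limit, the mean inhibition across all tested compounds plus 3 SD, cut at about 34% in these data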;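 also: 0% = IFN-gamma with DMSO and 100% = IFN-gamma with 300 µM nifuroxazide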
Active calls of the source: *; . = no result given.

SMILES | NF-kB neuron act | STAT3 activator | STAT3 inh | APP 5'UTR act | STAT1 activator | STAT1 inh
O=C(c1ccco1)[C@@H]1[C@@H]2C(=O)N(c3ccc(F)cc3)C(=O)[C@@H]2C2c3ccccc3C=CN21 (stereo not given in full) | 1.2 | 134* | -34 | -7 | 104 | -4
Cc1cc(N)n2ncc(-c3ccccc3)c2n1 | 3.1 | 122 | -16 | 86 | 150* | -55
CCCCOC(=O)Nc1ccc(S(=O)(=O)Nn2cnnc2)cc1 | 1.7 | 101 | 5 | 34 | 95 | 4
CCCOc1ccc(CC(=O)NNC(=S)Nc2ccccc2)cc1Br | 3.3* | 97 | 6 | 12 | 113 | -9
COc1ccc2c(c1)Cc1sc(NC(C)=O)nc1-2 | 1.9 | 99 | 5 | 123 | 146* | -49
O=C(O)CCCCCn1c(SCc2cc(=O)n3ccccc3n2)nc2ccsc2c1=O | 0.92 | 93 | 12 | -15 | 101 | -1
CC1Cc2cc(/C(O)=C3/C(=O)C(=O)N(CCCn4ccnc4)C3c3ccncc3)ccc2O1 (stereo not given) | 1 | 105 | 4 | 12 | 97 | 2
Cn1c(SCc2ccc(C#N)cc2Cl)nc2ccccc21 | 5.3* | 91 | 11 | 187* | 145* | -50
CN(C)S(=O)(=O)c1ccc(C(=O)Nc2nc3ccccc3[nH]2)cc1 | 1.2 | 100 | 2 | 101 | 143* | -51
O=C(/C=C/c1ccccc1)Nc1nnc(-c2ccco2)o1 | 1 | 102 | 7 | -16 | 96 | 4
Cc1nn(-c2cccc(C(F)(F)F)c2)c(Cl)c1/C=N/Nc1cccc(C(=O)O)c1 | 8* | 85 | 18 | 159* | 106 | -6
O=S(=O)(C/C(=C/CO)S(=O)(=O)c1ccccc1)c1ccccc1 | 0.93 | 62 | 48* | -80 | 260* | -175
C[C@H]1COC2=C1C(=O)C(=O)c1c2ccc2c1CCCC2(C)C | 1.4 | . | . | -2 | 129* | -33
O=C(O)c1cccc(NC(=S)N/N=C/c2cccc(O)c2)c1 | 1.5 | 51 | 60* | -11 | 59 | 43*
CCc1nc(NCc2ccccn2)c2oc3ccccc3c2n1 | 0.52 | . | . | . | . | .
O=C(Nc1ccc(N2CCOCC2)c(Cl)c1)c1ccc(Br)o1 | 1.6 | 101 | 3 | 125 | 140* | -43
Cc1nc2c3cnn(-c4ccc(C)c(C)c4)c3ncn2n1 | 4.3* | 99 | 8 | . | 148* | -53
Cc1cccc(NC(=O)c2sc(C)nc2C)c1 | 1.8 | 101 | 2 | 33 | 106 | -7
O=c1[nH]c(Nc2ccc3c(c2)OCCO3)nnc1Cc1ccc(Cl)cc1 | 1 | 108 | -6 | -10 | 97 | 3
CCOc1ccc(-c2nnc(NC3=NCCCCC3)o2)cc1 | 4.1* | 109 | -5 | 122 | 118 | -19
O=C(CCSc1ccccc1)NC1CCCCCC1 | 1.1 | 111 | -12 | -4 | 144* | -51
N/C(=N\OC(=O)c1cc(Cl)ccc1Cl)c1ccccn1 | 3 | 70 | 36 | 172* | 115 | -17
COC(=O)C(C)Sc1ncnc2c1nnn2-c1ccc(F)cc1 (stereo not given) | 1.5 | 92 | 10 | 14 | 137* | -41
CN1CCN(C(=O)c2cccc(COc3cc(Cl)ccc3Cl)c2)CC1 | 1.4 | 116 | -17 | 60 | 113 | -17
C(=C\c1ccccc1)/C=N/Nc1nc2ccccc2[nH]1 | 4.5* | 108 | -15 | 137* | 148* | -53
SMILES | NF-kB neuron act | STAT3 activator | STAT3 inh | APP 5'UTR act | STAT1 activator | STAT1 inh
C/C(=N\Nc1cccc2cccnc12)c1ccccc1O | 6.9* | 112 | -13 | 202* | 118 | -20
Clc1ccc(C2=Nc3cc(Cl)ccc3OC2)cc1 | 3.4* | 106 | 4 | 61 | 135* | -41
C/C(=N\Nc1nc(C)c(C)s1)c1ccc([N+](=O)[O-])cc1 | 2.1 | 93 | 13 | -22 | 123 | -24
Nc1c2c(nc3sc4c(c13)CCCCC4)CCCCC2 | 4* | 106 | -4 | 185* | 145* | -51
Cc1cccc(NCC(=O)N/N=C/c2ccc(Br)cc2)c1 | 1.2 | 111 | -11 | -19 | 106 | -8
Cn1c(NCc2c(O)ccc3ccccc23)nc2ccccc21 | 0.83 | 110 | -5 | -11 | 102 | -2
O=C1C(=O)N(Cc2ccccc2)C(=O)N1CCOc1ccccc1 | 1.2 | 99 | 7 | -12 | 96 | 2
Cc1scc(C(=O)N/N=C/c2ccc(OC(C)C)cc2)c1C | 0.62 | 107 | -2 | 28 | 106 | -7
O=C(N/N=C/c1ccc(OCc2ccccc2)cc1)c1cccs1 | 1.7 | 110 | -9 | 4 | 140* | -45
Cc1ccc(S(=O)(=O)Nc2ccc3c(c2)ncn3C(C)(C)C)cc1 | 1.1 | 99 | 8 | -5 | 91 | 10
O=C(CN(CC1CCCO1)C(=O)CNS(=O)(=O)c1ccc(Cl)cc1)NCC1CCCO1 (stereo not given) | 1.3 | 91 | 14 | -14 | 91 | 8
O=C(Nc1ccccc1Cl)c1cccc(COc2cc(Cl)ccc2Cl)c1 | 1.6 | 111 | -12 | 24 | 129* | -32
Cc1cccc(NC(=O)c2cnc3sccn3c2=O)c1C | 2.5 | 97 | 8 | 49 | 136* | -40
CCOC(=O)c1cnn(-c2ccccn2)c1N | 1.8 | 94 | 12 | 47 | 122 | -24
CC(C)CN(CCCNC(=O)CN1C(=O)COc2ccc(S(=O)(=O)N3CCCC3)cc21)CC(C)C | 1.2 | 93 | 14 | 5 | 96 | 3
CCCCSc1nnc2c(n1)[nH]c1ccccc12 | 2.3 | 80 | 21 | 30 | 140* | -43
O=C(CCc1nnc(CCCCc2ccccc2)o1)N(CCO)Cc1ccccc1 | 1.1 | 110 | 2 | -4 | 102 | -3
CC(C)C(=O)Nc1cccc(-c2nc3ccccc3c(=O)o2)c1 | 0.95 | 84 | 20 | -1 | 93 | 14
Cc1cc(C(=O)CN2C(=O)c3ccccc3S2(=O)=O)c(C)n1CC1CCCO1 (stereo not given) | 0.32 | 10 | 112* | -86 | 27 | 79*
CCC(=O)Nc1ccc2c(c1)OCCO2 | 0.86 | 108 | -7 | 14 | 99 | 1
Cc1ccc(NC(=O)CC2=NC(=O)C(CC(=O)Nc3ccccc3F)S2)cc1 (stereo not given) | 1.1 | 110 | -3 | 12 | 116 | -19
CC(C)(C)c1ccc(/C=C2\SC(=O)N(CCNC(=O)c3cccc(S(=O)(=O)N4CCOCC4)c3)C2=O)cc1 | 0.72 | 88 | 17 | 135* | 114 | -16
O=C(CCN1C(=O)c2ccccc2C1=O)N1CCOCC1 | 1.3 | 98 | 5 | 16 | 101 | 1
Clc1ccccc1OCc1nnc(-c2ccccc2)o1 | 3.4* | 144* | -48 | 58 | 151* | -58
COc1ccc(-c2[nH]n(-c3ccc([N+](=O)[O-])cc3)c(=O)c2C=NCc2ccccc2)cc1 | 0.99 | 102 | -5 | -7 | 100 | 3
COCCNC(=O)C1CC(c2ccc([N+](=O)[O-])cc2)=NO1 (stereo not given) | 1.3 | 99 | 8 | -10 | 103 | -3
CC(C)CN(CC(C)C)C(=S)Nc1ccc(Cl)cc1 | 0.8 | 112 | -3 | -4 | 87 | 14
